In PMC8502542 (International Journal of Nanomedicine, 2021):

Assays:
[1] = tested on: MIA PaCa-2 cell line; assay: MTT cytotoxicity and combination index; assay type: cell-based, human; settings: MIA PaCa-2, MTT, 72 hours
Summary of the method: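 MIA PaCa-2 (ATCC) seeded at 3×10^3 cells/well and grown 24 h at 37°C, 5% CO2. Exposed 72 h to test compound (DMSO solution, solvent-based, or albumin nanoparticle form) at 0.01, 0.1, 1, 5, 10, 50, 100 and 1000 ng/mL. MTT (0.5 mg/mL) added for 2 h, formazan dissolved in DMSO, A550 read. Survival expressed as % of control wells.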

[2] = plasma, after administration; cited from earlier work

Compound | IC50, weight ratio CFZ:PTX 1: 0 ([1]; CFZ form alone) [ng/mL] | initial half-life (T1/2,initial) [2] [min] | IC50, weight ratio CFZ:PTX 0: 1 ([1]; PTX form alone) [ng/mL]
CC(C)C[C@H](NC(=O)[C@H](CCc1ccccc1)NC(=O)CN1CCOCC1)C(=O)N[C@@H](Cc1ccccc1)C(=O)N[C@@H](CC(C)C)C(=O)[C@@]1(C)CO1 [CFZfree, carfilzomib] | 8.90 | < 20 | –
CC(=O)O[C@H]1C(=O)[C@@]2(C)[C@H]([C@H](OC(=O)c3ccccc3)[C@]3(O)C[C@H](OC(=O)[C@H](O)[C@@H](NC(=O)c4ccccc4)c4ccccc4)C(C)=C1C3(C)C)[C@]1(OC(C)=O)CO[C@@H]1C[C@@H]2O [PTXfree, paclitaxel] | – | – | 0.44
